Data published in PMC3616455 (Molecular Pharmaceutics, 2013).
Residues, ends and D or L forms follow the SMILES beside them.

Columns and labels:
[1] = Solubility of the model ester; assay type: physicochemical
[2] = molecular target: T1, HCMV A143T/A144T protease mutant (Human cytomegalovirus, UniProt P16753, A143T/A144T); experiment: Esterase activity toward p-nitrophenol; assay type: biochemical; conditions: for hydrolysis by HCMV protease (in words): up to 10 min at 30 °C
T1 sequence (P16753 1-256 A143T/A144T limits assumed): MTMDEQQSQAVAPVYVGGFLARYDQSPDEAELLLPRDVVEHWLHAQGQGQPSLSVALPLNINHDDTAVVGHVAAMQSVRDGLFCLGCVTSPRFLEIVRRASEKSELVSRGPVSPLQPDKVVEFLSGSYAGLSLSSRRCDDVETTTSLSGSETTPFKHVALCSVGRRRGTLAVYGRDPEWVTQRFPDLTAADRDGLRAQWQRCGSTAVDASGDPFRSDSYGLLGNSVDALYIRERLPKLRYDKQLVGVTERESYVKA
Procedure, shortened: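 Catalytic-domain His-tagged A143T/A144T mutant, expressed in E. coli BL21(DE3) and Ni-NTA purified, 10 μg/mL, preincubated 3 min in 100 mM phosphate pH 7.4 with 0.5 M Na2SO4 and 10% glycerol. Boc-Xaa-ONp (50 μM) then added at 30 °C for up to 10 min. p-Nitrophenol release read at 405 nm every 30 s. Boc-Ala-ONp kinetics run in 50 mM Tris pH 7.4.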

HCMV protease = conditions: substrate hydrolysis, literature data; cited from earlier work
[3] = substrate hydrolysis, 10 μg/mL protease, 50 mM Tris buffer (pH 7.4)

C[C@H](NC(=O)OC(C)(C)C)C(=O)Oc1ccc([N+](=O)[O-])cc1 [Boc-L-Ala-ONp]
solubility (in words) [1]: low solubility
specific activity relative to Boc-L-Gly-ONp and Boc-L-Phe-ONp (higher) ([2]; 50 μM ester, 10 μg/mL protease): ~5 fold
specific activity ([2]; 50 μM ester, 10 μg/mL protease, 30 °C): 190 nmol/min/mg protein
affinity relative to N-Ac-Tbg-Tbg-Asn(NMe2)-Ala-AMC (less) ([2]; comparison of Km values): about 10 fold
turnover rate (kcat) relative to the peptide compound (faster) ([2]; comparison of kcat values): 10 fold
Km [2, 3]: 163 µM
kcat [2, 3]: 0.397 s^–1

CC(C)(C)OC(=O)N[C@@H](CCC(N)=O)C(=O)Oc1ccc([N+](=O)[O-])cc1 [Boc-L-Gln-ONp]
hydrolysis by HCMV protease (in words) ([2]; 50 μM ester, 10 μg/mL protease): not hydrolyzed

CC(C)(C)OC(=O)NCC(=O)NCC(=O)Oc1ccc([N+](=O)[O-])cc1 [Boc-L-Gly-L-Gly-ONp] (HELM PEPTIDE1{[CC(C)(C)OC(=O)[*:2]].G.G.[O=[N+]([O-])c1ccc(O[*:1])cc1]}$$$$V2.0)
hydrolysis by HCMV protease (in words) ([2]; 50 μM ester, 10 μg/mL protease): slower than that of Boc-L-Gly-ONp

CCC(C)C(NC(=O)OC(C)(C)C)C(=O)Oc1ccc([N+](=O)[O-])cc1 [Boc-L-Ile-ONp]
hydrolysis by HCMV protease (in words) ([2]; 50 μM ester, 10 μg/mL protease): not hydrolyzed

CC(C)CC(NC(=O)OC(C)(C)C)C(=O)Oc1ccc([N+](=O)[O-])cc1 [Boc-L-Leu-ONp]
hydrolysis by HCMV protease (in words) ([2]; 50 μM ester, 10 μg/mL protease): not hydrolyzed

CC(C)[C@H](NC(=O)OC(C)(C)C)C(=O)Oc1ccc([N+](=O)[O-])cc1 [Boc-L-Val-ONp]
hydrolysis by HCMV protease (in words) ([2]; 50 μM ester, 10 μg/mL protease): not hydrolyzed

N-Ac-Tbg-Tbg-Asn(NMe2)-Ala-AMC
Km (HCMV protease): 13.2 µM
kcat (HCMV protease): 0.035 ^b s^–1
